Screening results deposited in PubChem by several laboratories.
RBBP9 inh: inhibitors of human serine hydrolase RBBP9 | O75884 | recombinant RBBP9, FP-Rh probe fluorescence polarization | inhibition, % at 7.94 µM | 0.2% of 220,000 active | AID 1515;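 active = inhibition above the campaign mean of all tested compounds plus 3 SD, cut at about 14% in these data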
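Measured by: FP readout at 525/598 nm; material: recombinant human RBBP9; also added: Serine-hydrolase probe FP-Rh, 375 nM pre-mixing; medium: Tris buffer pH 8.0, NaCl, Pluronic; replication: one well per compound; doses: one concentration, 7.94 µM nominal, 0.794% DMSO; timing: preincubation 30 min plus labeling 45 min at 25 °C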
WT yeast gro inh: growth inhibition of WT yeast, mitochondrial fusion screen. mitochondrial fusion phenotypic screen, WT strain. inhibition, % at 10 µM. 2.1% of 190,000 active. AID 1362; in the data active = inhibition above about 58%; tested in S. cerevisiae
ROMK mod: human ROMK K+ channel modulation, primary screen; 2% of 130,000 active; AID 1918; Tet-inducible ROMK, thallium flux fluorescence; actives lie on both sides; B-score at 10 µM;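 active = signal ratio slope over the read window, or its plate-corrected B-score, at least 3 SD from the plate mean, either direction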;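 note: B-score of the F/F0 ratio slope over 7 to 12 s after thallium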
Cl transport mod: KCC2 (human) Cl- transport modulation; Q9H2X9; KCC2 cells, thallium flux FluoZin-2 fluorescence; B-score of Tl+ flux slope (higher = more flux/activation; lower = inhibition) at 10 µM; 2.2% of 190,000 active; AID 1456;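 active = thallium flux slope and its plate-corrected score both differing from the plate sample mean at a set confidence after two filtering rounds, in either direction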;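 note: slope of fluorescence scaled to starting intensity during 10 to 20 s after thallium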
14-3-3 Bad PPI: disrupts binding of bovine 14-3-3 zeta to phospho-Bad peptide; P63103; TR-FRET 14-3-3zeta/Dy647-pBad peptide displacement, 1 h; inhibition, % at 21.7 µM; AID 781; 0.71% of 220,000 active;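 active = inhibition above about 70%, limit read from the data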
NCF1 inh: p47phox (human) inhibition. p47phox/p22phox peptide binding, fluorescence polarization, 2 h. 0.53% of 220,000 active. AID 1274. inhibition, % at 24.7 µM. P14598;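 active = inhibition above about 30%, limit read from the data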
A number is an active result. In the library only some 5.8% were active in any assay of this set; here they are far more common.

CC1(c2ccc([N+](=O)[O-])cc2)CC(C)(C)N(C(=O)c2ccccc2)c2ccccc21 (centres undefined) was read as RBBP9 inh inactive, WT yeast gro inh 77, ROMK mod inactive, Cl transport mod inactive, 14-3-3 Bad PPI inactive and NCF1 inh inactive.
Cc1cccc(NC(=O)Cc2ccc(F)cc2)c1 was read as RBBP9 inh inactive, WT yeast gro inh inactive, ROMK mod inactive, Cl transport mod inactive, 14-3-3 Bad PPI inactive and NCF1 inh inactive.
Screening O=[N+]([O-])c1ccc(/C=N/Nc2nc(N3CCCCCC3)nc(N3CCCCCC3)n2)o1 returned RBBP9 inh inactive, WT yeast gro inh 63, Cl transport mod inactive, 14-3-3 Bad PPI inactive and NCF1 inh inactive.
C=C(C)COc1ccc(-c2nc(N)ncc2-c2ccc(OC)cc2)c(O)c1 was read as RBBP9 inh inactive, WT yeast gro inh 84, Cl transport mod inactive, 14-3-3 Bad PPI inactive and NCF1 inh inactive.
`O=P(O)(CCc1ccccn1)CN1CCOCC1` gave RBBP9 inh inactive, WT yeast gro inh inactive and ROMK mod inactive.
For CC1Cc2ccccc2N1C(=O)c1ccc2snnc2c1 (centres undefined) the results were RBBP9 inh inactive, WT yeast gro inh inactive, ROMK mod inactive, 14-3-3 Bad PPI inactive and NCF1 inh inactive.
Screening CCOc1ccc(-c2nnc(SCC(=O)Nc3ccc4c(c3)c3ccccc3n4CC)n2N)cc1 returned RBBP9 inh inactive, WT yeast gro inh inactive, Cl transport mod inactive, 14-3-3 Bad PPI 73 and NCF1 inh inactive.
Screening NC(=O)N/N=C/C=C/c1ccc(F)cc1 returned RBBP9 inh inactive, Cl transport mod inactive, 14-3-3 Bad PPI inactive and NCF1 inh inactive.
CCOc1cc(/C=N/NC(=O)c2cccnc2)ccc1OCC(=O)N1CCOCC1 was read as RBBP9 inh inactive, WT yeast gro inh inactive, Cl transport mod inactive, 14-3-3 Bad PPI inactive and NCF1 inh inactive.
O=C(Nc1cccc(F)c1)N1CCCC(CNS(=O)(=O)Cc2ccccc2)C1 (centres undefined) was read as RBBP9 inh inactive, WT yeast gro inh inactive, ROMK mod inactive, Cl transport mod inactive, 14-3-3 Bad PPI inactive and NCF1 inh inactive.
OCc1cn(-c2ccccc2)nc1-c1ccc(-c2nn(-c3ccccc3)cc2CO)cc1 was read as RBBP9 inh inactive, WT yeast gro inh inactive, ROMK mod inactive, 14-3-3 Bad PPI inactive and NCF1 inh inactive.
`CCOC(=O)CCCc1sc(N)nc1-c1[nH]c(=O)[nH]c1C` gave RBBP9 inh inactive, WT yeast gro inh inactive, ROMK mod inactive, Cl transport mod inactive, 14-3-3 Bad PPI 80 and NCF1 inh inactive.
For O=S(=O)(O)c1ccc(N2N=C(c3ccccc3)CC2c2ccccc2)cc1 (centres undefined) the results were RBBP9 inh inactive, WT yeast gro inh inactive, ROMK mod inactive, Cl transport mod inactive, 14-3-3 Bad PPI inactive and NCF1 inh inactive.
Screening Cc1ccc(NC(=O)COC(=O)/C(=C/c2cccs2)c2cccs2)cc1S(=O)(=O)N(C)C returned RBBP9 inh inactive, WT yeast gro inh inactive, ROMK mod inactive, Cl transport mod inactive, 14-3-3 Bad PPI inactive and NCF1 inh inactive.
COCCNC(=S)N1CCCC(CO)C1 (centres undefined) was read as RBBP9 inh inactive, WT yeast gro inh inactive, Cl transport mod inactive, 14-3-3 Bad PPI inactive and NCF1 inh inactive.
For Cc1ccc(CNC(=O)COC(=O)c2ccc(S(=O)(=O)N(C)C)cc2)cc1 the results were RBBP9 inh inactive, WT yeast gro inh inactive, ROMK mod inactive, Cl transport mod inactive, 14-3-3 Bad PPI inactive and NCF1 inh inactive.
For O=C1CCc2ccc(OCCCCN3CCN(c4cccc(Cl)c4Cl)CC3)cc2N1 the results were RBBP9 inh inactive, WT yeast gro inh 84, Cl transport mod inactive, 14-3-3 Bad PPI inactive and NCF1 inh inactive.
Screening COc1ccc(C(=O)N/N=C/c2ccc3cccc(OCc4ccccc4)c3n2)cc1 returned RBBP9 inh inactive, WT yeast gro inh inactive, ROMK mod inactive, Cl transport mod 4.1, 14-3-3 Bad PPI inactive and NCF1 inh inactive.
For Cc1cc(C)cc(NC(=S)NCCSc2ccc(Cl)cc2)c1 the results were RBBP9 inh inactive, WT yeast gro inh 81, Cl transport mod inactive, 14-3-3 Bad PPI inactive and NCF1 inh inactive.
For Cc1ccc(OCC(=O)c2c(O)c3ccccc3oc2=O)cc1C the results were RBBP9 inh inactive, WT yeast gro inh inactive, Cl transport mod inactive, 14-3-3 Bad PPI 74 and NCF1 inh inactive.
Screening CCCC(c1nnnn1Cc1ccco1)N1CCC(C(N)=O)CC1 (centres undefined) returned RBBP9 inh inactive, WT yeast gro inh inactive, Cl transport mod inactive, 14-3-3 Bad PPI 71 and NCF1 inh inactive.
`NS(=O)(=O)c1ccc(CCNC(=S)NC2CCCCC2)cc1` gave RBBP9 inh inactive, Cl transport mod inactive, 14-3-3 Bad PPI inactive and NCF1 inh inactive.
COc1ccc(Cl)cc1NC(=S)Nc1cccc(C)c1 was read as RBBP9 inh inactive, WT yeast gro inh inactive, ROMK mod inactive, Cl transport mod inactive, 14-3-3 Bad PPI inactive and NCF1 inh inactive.
For COc1cc2nc(C3CCC3)nc(N3CCN(c4ccccc4OC)CC3)c2cc1OC the results were RBBP9 inh inactive, WT yeast gro inh 83, ROMK mod inactive, Cl transport mod inactive, 14-3-3 Bad PPI inactive and NCF1 inh inactive.
`Cc1cc(C)n(C(=O)CNC(=O)COc2ccccc2)n1` gave RBBP9 inh inactive, WT yeast gro inh inactive, ROMK mod inactive and NCF1 inh inactive.
`Cc1ccc2c(c1)nnn2C1CCN(C(=O)c2ccccc2F)CC1` gave RBBP9 inh inactive, WT yeast gro inh inactive, ROMK mod inactive, Cl transport mod inactive, 14-3-3 Bad PPI inactive and NCF1 inh inactive.
`N#CCC(=O)c1ccccc1Oc1ccc(Cl)cc1` gave RBBP9 inh inactive, WT yeast gro inh inactive, ROMK mod inactive, Cl transport mod inactive, 14-3-3 Bad PPI inactive and NCF1 inh inactive.
Screening CC(c1ccccc1)n1c(-c2ccncc2)n[nH]c1=S (centres undefined) returned RBBP9 inh inactive, WT yeast gro inh inactive, Cl transport mod inactive, 14-3-3 Bad PPI inactive and NCF1 inh inactive.
Screening O=C(O)c1nn(CC(=O)N2CCN(S(=O)(=O)c3ccc(Cl)cc3)CC2)c(=O)c2ccccc12 returned RBBP9 inh inactive, ROMK mod inactive, Cl transport mod inactive, 14-3-3 Bad PPI inactive and NCF1 inh inactive.
Cc1n[nH]c(C)c1CCCOc1ccccc1 was read as RBBP9 inh inactive, WT yeast gro inh inactive, ROMK mod inactive, 14-3-3 Bad PPI inactive and NCF1 inh inactive.
For CCCCN(C)C(=S)Nc1ccsc1C(=O)OC the results were RBBP9 inh inactive, WT yeast gro inh inactive, ROMK mod inactive, Cl transport mod inactive, 14-3-3 Bad PPI inactive and NCF1 inh 45.
For CC(C)NC(=S)NC(=O)c1ccc(-c2ccccc2)cc1 the results were RBBP9 inh inactive, WT yeast gro inh 67, Cl transport mod inactive, 14-3-3 Bad PPI inactive and NCF1 inh inactive.
CC(=O)Cn1c(N2CCC(Cc3ccccc3)CC2)nc2c1c(=O)[nH]c(=O)n2C was read as RBBP9 inh inactive, WT yeast gro inh inactive, Cl transport mod inactive, 14-3-3 Bad PPI inactive and NCF1 inh inactive.
